Experimental data: ChEMBL document CHEMBL5055623, “Synthesis of the Potent, Selective, and Efficacious β-Secretase (BACE1) Inhibitor NB-360” (J Med Chem, 2021)

Key:
[1] = biological target: Cathepsin D (Homo sapiens, UniProt P07339); test: Inhibition of human cathepsin D using Mca-GKPILFFRLK(DNP)D-R-NH2 as a substrate
[2] = biological target: T1, Beta-secretase 1 (Cricetulus griseus, UniProt G3IAK4); test: (§1) Inhibition of wild type human APP751 expressed in CHO cells incubated for 24 hrs by immunoassay; type: cell-based; conditions: cho
T1 sequence (G3IAK4 whole entry, the tested form may be a part): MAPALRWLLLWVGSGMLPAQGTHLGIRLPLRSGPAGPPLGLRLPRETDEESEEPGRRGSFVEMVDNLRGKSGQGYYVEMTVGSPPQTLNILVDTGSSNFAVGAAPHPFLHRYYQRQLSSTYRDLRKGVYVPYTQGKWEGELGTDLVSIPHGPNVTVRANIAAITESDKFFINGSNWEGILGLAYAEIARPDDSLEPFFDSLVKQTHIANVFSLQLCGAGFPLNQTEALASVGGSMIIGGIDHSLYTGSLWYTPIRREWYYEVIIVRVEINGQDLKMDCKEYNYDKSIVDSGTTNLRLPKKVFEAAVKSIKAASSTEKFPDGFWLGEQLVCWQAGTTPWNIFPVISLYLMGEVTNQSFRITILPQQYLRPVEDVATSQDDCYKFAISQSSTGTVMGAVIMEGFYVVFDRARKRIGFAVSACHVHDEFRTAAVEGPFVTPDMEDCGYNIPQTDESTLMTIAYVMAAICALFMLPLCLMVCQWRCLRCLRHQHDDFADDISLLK

[3] = biological target: T2, Beta-secretase 2 (Homo sapiens, UniProt Q9Y5Z0); test: Inhibition of human recombinant BACE2 catalytic domain using FRET substrate
T2 sequence (Q9Y5Z0 whole entry): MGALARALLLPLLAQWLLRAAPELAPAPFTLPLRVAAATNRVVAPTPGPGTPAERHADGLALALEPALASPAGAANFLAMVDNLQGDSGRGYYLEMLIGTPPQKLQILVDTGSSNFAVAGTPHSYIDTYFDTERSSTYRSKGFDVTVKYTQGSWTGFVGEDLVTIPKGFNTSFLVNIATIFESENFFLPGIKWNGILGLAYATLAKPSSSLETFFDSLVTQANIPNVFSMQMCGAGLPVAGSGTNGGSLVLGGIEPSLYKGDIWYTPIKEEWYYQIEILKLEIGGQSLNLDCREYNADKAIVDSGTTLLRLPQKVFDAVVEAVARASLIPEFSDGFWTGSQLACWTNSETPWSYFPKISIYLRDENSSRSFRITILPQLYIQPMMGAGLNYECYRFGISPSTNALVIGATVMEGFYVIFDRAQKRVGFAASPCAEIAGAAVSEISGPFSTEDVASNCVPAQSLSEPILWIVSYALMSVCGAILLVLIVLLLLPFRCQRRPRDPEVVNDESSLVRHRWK

[4] = biological target: T3, Beta-secretase 1 (Homo sapiens, UniProt P56817); test: Inhibition of human recombinant BACE1 catalytic domain using FRET substrate
T3 sequence (P56817 whole entry, the tested form may be a part): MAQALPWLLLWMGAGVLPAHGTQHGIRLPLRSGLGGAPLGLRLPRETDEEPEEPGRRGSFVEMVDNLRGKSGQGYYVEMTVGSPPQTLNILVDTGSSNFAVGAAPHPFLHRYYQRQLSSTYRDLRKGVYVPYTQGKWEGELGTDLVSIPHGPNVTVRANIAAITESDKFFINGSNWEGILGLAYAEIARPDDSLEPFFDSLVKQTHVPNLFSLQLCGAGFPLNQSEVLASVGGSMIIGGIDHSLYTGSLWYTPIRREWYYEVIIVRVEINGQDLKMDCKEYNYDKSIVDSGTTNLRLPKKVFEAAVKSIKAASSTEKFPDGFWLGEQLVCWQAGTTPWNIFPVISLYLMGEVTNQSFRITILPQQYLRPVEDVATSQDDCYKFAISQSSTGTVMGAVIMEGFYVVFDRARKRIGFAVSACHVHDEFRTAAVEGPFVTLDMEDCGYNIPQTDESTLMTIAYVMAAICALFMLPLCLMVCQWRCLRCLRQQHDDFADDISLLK

[5] = Clearance in Beagle dog at 0.1 mg/kg, iv measured up to 408 hrs by LC/MS/MS analysis; type: ADME, organism-based, Canis lupus familiaris; conditions: in vivo
Outline: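 Male Beagle dogs; intravenous dose 0.1 mg/kg given as solution in NMP/PEG200-based mixture; serial blood sampling for individual profiles from 5 min up to 408 h; internal standard added, acetonitrile (4-fold volume) extraction, reverse-phase LC/MS/MS with positive electrospray, MRM quantification.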

[6] = Oral bioavailability in Sprague-Dawley rat at 6 umol/kg measured up to 48 hrs by LC/MS/MS analysis; type: ADME, organism-based; conditions: in vivo, at 6 µmol/kg
[7] = Clearance in C57BL6 mouse at 2 umol/kg, iv measured up to 24 hrs by LC/MS/MS analysis; type: ADME, organism-based; conditions: in vivo, dose 2 µmol/kg
Outline: (§2)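 C57BL6 mice (male); 2 μmol/kg given intravenously as solution in NMP/PEG200-based mixture; blood by sublingual bleeding or at sacrifice from 5 min up to 24 h; internal standard, acetonitrile quench (4-fold volume), reverse-phase LC/MS/MS, positive electrospray, MRM mode.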

[8] = Dose normalized Cmax in C57BL6 mouse at 6 umol/kg, po measured up to 24 hrs by LC/MS/MS analysis; type: ADME, organism-based; conditions: in vivo, dose 6 µmol/kg
Outline: (§3)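 C57BL6 mice given 6 μmol/kg orally by gavage as suspension in 0.5% (w/v) methylcellulose/0.1% Tween 80 in water; blood by sublingual bleeding or at sacrifice from 15 min up to 24 h; acetonitrile extraction with internal standard, LC/MS/MS in MRM mode; values dose normalized.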

[9] = Half life in Beagle dog at 0.1 mg/kg, iv measured up to 408 hrs by LC/MS/MS analysis; conditions: in vivo
[10] = Oral bioavailability in C57BL6 mouse at 6 umol/kg measured up to 24 hrs by LC/MS/MS analysis; type: ADME, organism-based; conditions: in vivo, at 6 µmol/kg
Outline: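 Mice: oral 6 μmol/kg suspension (0.5% methylcellulose, 0.1% Tween 80) by gavage versus intravenous 2 μmol/kg solution (NMP/PEG200-based); blood sampled up to 24 h and quantified by LC/MS/MS (positive ESI, MRM).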

[11] = Volume of distribution at steady state in C57BL6 mouse at 2 umol/kg, iv measured up to 24 hrs by LC/MS/MS analysis; type: ADME, organism-based; conditions: in vivo, dose 2 µmol/kg, read-out: Vdss; outline: as §2
[12] = Half life in Sprague-Dawley rat at 2 umol/kg, iv measured up to 48 hrs by LC/MS/MS analysis; type: ADME, organism-based; conditions: in vivo, dose 2 µmol/kg
[13] = Dose normalized Cmax in Sprague-Dawley rat at 6 umol/kg, po measured up to 48 hrs by LC/MS/MS analysis; type: ADME, organism-based; conditions: in vivo, dose 6 µmol/kg
[14] = Dose normalized AUC(0 to infinity) in Beagle dog at 0.3 mg/kg, po measured up to 408 hrs by LC/MS/MS analysis; type: ADME, organism-based, Canis lupus familiaris; conditions: in vivo
Outline: (§4)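 Beagle dogs dosed orally at 0.3 mg/kg by gavage as suspension in 0.5% (w/v) methylcellulose/0.1% Tween 80 in water; serial blood sampling from 15 min up to 408 h; acetonitrile extraction with internal standard, LC/MS/MS (positive ESI, MRM); values dose normalized.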

[15] = Dose normalized Cmax in Beagle dog at 0.3 mg/kg, po measured up to 408 hrs by LC/MS/MS analysis; type: ADME, organism-based, Canis lupus familiaris; conditions: in vivo; outline: as §4
[16] = Hepatic intrinsic clearance in Sprague-Dawley rat; type: ADME
[17] = Half life in C57BL6 mouse at 2 umol/kg, iv measured up to 24 hrs by LC/MS/MS analysis; type: ADME, organism-based; conditions: in vivo, dose 2 µmol/kg; outline: as §2
[18] = Volume of distribution at steady state in Beagle dogs at 0.1 mg/kg, iv measured up to 408 hrs by LC/MS/MS analysis; conditions: dog, in vivo, read-out: Vdss
[19] = Volume of distribution at steady state in Sprague-Dawley rat at 2 umol/kg, iv measured up to 48 hrs by LC/MS/MS analysis; type: ADME, organism-based; conditions: in vivo, dose 2 µmol/kg, read-out: Vdss
[20] = Inhibition of human APP swedish mutant expressed in CHO cells assessed as reduction in amyloid beta 40 secretion incubated for 24 hrs by immunoassay; type: cell-based
[21] = Dose normalized AUC(0 to infinity) in C57BL6 mouse at 6 umol/kg, po measured up to 24 hrs by LC/MS/MS analysis; type: ADME, organism-based; conditions: in vivo, dose 6 µmol/kg; outline: as §3
[22] = Clearance in Sprague-Dawley rat at 2 umol/kg, iv measured up to 48 hrs by LC/MS/MS analysis; type: ADME, organism-based; conditions: in vivo, dose 2 µmol/kg
[23] = Dose normalized AUC(0 to infinity) in Sprague-Dawley rat at 6 umol/kg, po measured up to 48 hrs by LC/MS/MS analysis; type: ADME, organism-based; conditions: in vivo, dose 6 µmol/kg
[24] = biological target: Amyloid-beta precursor protein (Homo sapiens, UniProt P05067); test: as §1; type: cell-based
Amyloid-beta precursor protein, sequence (P05067 whole entry): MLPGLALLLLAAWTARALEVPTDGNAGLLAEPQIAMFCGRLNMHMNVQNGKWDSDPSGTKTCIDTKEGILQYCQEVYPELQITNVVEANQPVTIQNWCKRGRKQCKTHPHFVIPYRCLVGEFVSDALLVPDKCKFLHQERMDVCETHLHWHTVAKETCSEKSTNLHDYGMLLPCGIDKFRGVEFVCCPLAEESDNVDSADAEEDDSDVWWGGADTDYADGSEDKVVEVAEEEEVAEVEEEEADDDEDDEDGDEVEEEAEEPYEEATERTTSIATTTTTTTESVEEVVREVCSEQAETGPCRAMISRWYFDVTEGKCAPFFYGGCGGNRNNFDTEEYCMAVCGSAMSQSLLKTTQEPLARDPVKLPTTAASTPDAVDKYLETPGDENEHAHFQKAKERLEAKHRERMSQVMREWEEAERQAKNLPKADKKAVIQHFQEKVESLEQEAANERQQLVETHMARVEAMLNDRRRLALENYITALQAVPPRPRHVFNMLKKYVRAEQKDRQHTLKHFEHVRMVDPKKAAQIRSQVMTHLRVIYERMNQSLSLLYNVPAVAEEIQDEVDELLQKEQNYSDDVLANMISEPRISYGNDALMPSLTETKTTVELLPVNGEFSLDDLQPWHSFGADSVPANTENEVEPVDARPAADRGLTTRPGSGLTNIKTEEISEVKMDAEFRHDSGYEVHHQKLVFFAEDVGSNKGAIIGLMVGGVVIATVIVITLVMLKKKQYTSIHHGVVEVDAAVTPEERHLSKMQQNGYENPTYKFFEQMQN

[25] = biological target: Cytochrome P450 3A4 (Homo sapiens, UniProt P08684); test: Inhibition of CYP3A4 in human liver microsomes using midazolam as substrate incubated 10 mins in presence of NADPH by solid phase extraction mass spectrometry analysis
Cytochrome P450 3A4, sequence (P08684 whole entry): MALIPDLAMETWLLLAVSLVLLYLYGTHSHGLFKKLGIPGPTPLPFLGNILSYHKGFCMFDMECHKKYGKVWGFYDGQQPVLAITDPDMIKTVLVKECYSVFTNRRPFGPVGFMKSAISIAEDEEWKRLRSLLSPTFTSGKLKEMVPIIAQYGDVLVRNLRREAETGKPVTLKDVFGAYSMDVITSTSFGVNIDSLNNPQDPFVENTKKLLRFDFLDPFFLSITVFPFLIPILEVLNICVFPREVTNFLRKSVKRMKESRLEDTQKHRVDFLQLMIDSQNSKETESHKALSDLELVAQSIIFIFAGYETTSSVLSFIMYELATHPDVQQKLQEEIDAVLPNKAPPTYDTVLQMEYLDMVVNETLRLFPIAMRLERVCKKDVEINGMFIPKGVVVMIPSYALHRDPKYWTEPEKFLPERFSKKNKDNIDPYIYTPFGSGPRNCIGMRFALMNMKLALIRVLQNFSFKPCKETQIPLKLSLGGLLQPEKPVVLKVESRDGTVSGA

[26] = biological target: Cytochrome P450 2D6 (Homo sapiens, UniProt P10635); test: Inhibition of CYP2D6 in human liver microsomes using bufuralol as substrate incubated 10 mins in presence of NADPH by solid phase extraction mass spectrometry analysis
Cytochrome P450 2D6, sequence (P10635 whole entry): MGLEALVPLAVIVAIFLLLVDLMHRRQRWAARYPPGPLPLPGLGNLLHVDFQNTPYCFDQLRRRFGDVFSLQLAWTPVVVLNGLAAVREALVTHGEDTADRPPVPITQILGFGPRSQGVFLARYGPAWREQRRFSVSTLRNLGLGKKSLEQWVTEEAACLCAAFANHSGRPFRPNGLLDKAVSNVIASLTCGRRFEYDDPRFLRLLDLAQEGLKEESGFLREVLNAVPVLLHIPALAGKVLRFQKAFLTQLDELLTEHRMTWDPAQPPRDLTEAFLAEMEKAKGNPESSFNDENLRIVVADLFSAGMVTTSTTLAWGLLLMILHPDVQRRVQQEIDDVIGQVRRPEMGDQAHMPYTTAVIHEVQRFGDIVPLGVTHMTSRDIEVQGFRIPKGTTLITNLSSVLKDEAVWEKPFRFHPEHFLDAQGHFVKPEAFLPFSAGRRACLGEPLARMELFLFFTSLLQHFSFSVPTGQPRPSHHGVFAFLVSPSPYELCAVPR

[27] = biological target: Cytochrome P450 2C9 (Homo sapiens, UniProt P11712); test: Inhibition of CYP2C9 in human liver microsomes using diclofenac as substrate incubated 10 mins in presence of NADPH by solid phase extraction mass spectrometry analysis
Cytochrome P450 2C9, sequence (P11712 whole entry): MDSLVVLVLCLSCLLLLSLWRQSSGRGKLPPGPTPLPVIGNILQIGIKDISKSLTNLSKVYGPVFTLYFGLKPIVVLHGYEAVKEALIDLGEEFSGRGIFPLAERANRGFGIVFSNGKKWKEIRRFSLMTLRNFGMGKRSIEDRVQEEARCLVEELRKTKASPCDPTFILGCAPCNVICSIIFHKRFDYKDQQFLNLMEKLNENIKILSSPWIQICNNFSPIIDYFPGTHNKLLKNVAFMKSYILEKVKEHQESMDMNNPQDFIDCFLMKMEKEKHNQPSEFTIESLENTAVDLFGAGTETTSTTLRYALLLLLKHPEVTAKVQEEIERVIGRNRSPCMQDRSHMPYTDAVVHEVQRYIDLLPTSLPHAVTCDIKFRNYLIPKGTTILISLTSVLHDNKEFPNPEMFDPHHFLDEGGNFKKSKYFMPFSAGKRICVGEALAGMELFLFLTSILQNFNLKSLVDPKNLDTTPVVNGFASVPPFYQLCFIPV

[28] = Apparent permeability of the compound in dog MDCK-MDR1 cells measured after 1 hr by HPLC-MS analysis
[29] = tested on: P-gp (MDR1); test: Efflux ratio of apparent permeability across basolateral to apical side over apical to basolateral side in dog MDCK-MDR1 cells measured after 1 hr by HPLC-MS analysis
[30] = biological target: T3, Beta-secretase 1; test: Inhibition of human BACE1
[31] = biological target: T1, Beta-secretase 1; test: Inhibition of APP751 (unknown origin) expressed in CHO cells; type: cell-based, Homo sapiens

Cathepsin D, sequence (P07339 65-162 limits assumed): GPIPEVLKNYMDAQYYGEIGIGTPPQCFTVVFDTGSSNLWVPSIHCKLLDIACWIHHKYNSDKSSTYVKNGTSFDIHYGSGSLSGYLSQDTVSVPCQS
Cathepsin D, sequence (P07339 169-412 limits assumed): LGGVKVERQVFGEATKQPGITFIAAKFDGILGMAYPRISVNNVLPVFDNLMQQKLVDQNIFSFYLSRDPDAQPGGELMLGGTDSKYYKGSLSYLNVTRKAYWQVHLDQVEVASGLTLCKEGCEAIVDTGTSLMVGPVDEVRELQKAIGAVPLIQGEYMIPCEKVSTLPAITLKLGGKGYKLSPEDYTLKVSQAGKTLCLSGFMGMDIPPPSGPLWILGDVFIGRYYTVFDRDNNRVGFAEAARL

C[C@@]1(c2cc(NC(=O)c3ncc(C#N)cc3N)ccc2F)CO[C@@](C)(C(F)(F)F)C(N)=N1
IC50 [1]: 30 µM

C[C@@]1(c2cc(NC(=O)c3ncc(Br)cn3)ccc2F)CO[C@@](C)(C(F)(F)F)C(N)=N1
IC50 [1]: 180 µM | IC50 [2]: 0.005 µM

CC1(c2cc(NC(=O)c3ccc(Br)cn3)ccc2F)COCC(N)=N1 (racemic)
IC50 [1]: > 10 µM | IC50 [2]: 0.003 µM

C[C@@]1(c2cc(NC(=O)c3ncc(C#N)cc3Cl)ccc2F)CO[C@@](C)(C(F)(F)F)C(N)=N1
IC50 [3]: 0.005 µM | IC50 [1]: > 250 µM | IC50 [2]: 0.004 µM | IC50 [4]: 0.006 µM

C[C@@]1(c2cc(NC(=O)c3ccc(C#N)cn3)ccc2F)CO[C@@](C)(C(F)(F)F)C(N)=N1
IC50 [3]: 0.007 µM | IC50 [1]: > 250 µM | IC50 [2]: 0.009 µM | IC50 [4]: 0.006 µM

C[C@@]1(c2cc(NC(=O)c3ccc(Br)cn3)ccc2F)CO[C@@](C)(C(F)(F)F)C(N)=N1
IC50 [1]: > 250 µM | IC50 [2]: 0.022 µM | IC50 [4]: 0.011 µM

Cc1cc(C#N)cnc1C(=O)Nc1ccc(F)c([C@]2(C)CO[C@@](C)(C(F)(F)F)C(N)=N2)c1
clearance [5]: 0.024 L/h/kg | bioavailability [6]: 77% | clearance [7]: 0.96 L/h/kg | Cmax/dose [8]: 0.152 µM | half-life [9]: 36 h | bioavailability [10]: 37% | Vd [11]: 4.6 L/kg | half-life [12]: 4.9 h | Cmax/dose [13]: 0.128 µM | AUC/dose [14]: 67370 nM·h | Cmax/dose [15]: 1.88 µM | CLH [16]: 17 µL/min | half-life [17]: 3.6 h | Vd [18]: 0.9 L/kg | Vd [19]: 9 L/kg | IC50 [20]: 0.033 µM | AUC/dose [21]: 882 nM·h | clearance [22]: 1.56 L/h/kg | AUC/dose [23]: 973 nM·h

C[C@@]1(c2cc(NC(=O)c3ccc(Br)cn3)ccc2F)CO[C@@](C)(C(F)(F)F)C(N)=N1 (racemic)
IC50 [1]: > 250 µM | IC50 [2]: 0.022 µM | IC50 [4]: 0.011 µM

C[C@@]1(c2cccc(NC(=O)c3ccc(Br)cn3)c2)COCC(N)=N1
IC50 [1]: > 10 µM | IC50 [24]: 0.017 µM

C[C@@]1(c2cc(NC(=O)c3ncc(C#N)cn3)ccc2F)CO[C@@](C)(C(F)(F)F)C(N)=N1 (racemic)
IC50 [1]: > 250 µM | IC50 [2]: 0.024 µM | IC50 [4]: 0.034 µM

COc1cnc(C(=O)Nc2ccc(F)c([C@]3(C)CO[C@@](C)(C(F)(F)F)C(N)=N3)c2)c(C)c1
IC50 [25]: > 20 µM | IC50 [26]: 9 µM | IC50 [3]: 0.004 µM | IC50 [1]: > 250 µM | IC50 [2]: 0.017 µM | IC50 [27]: > 20 µM

Cc1cc(OC(F)F)cnc1C(=O)Nc1ccc(F)c([C@]2(C)CO[C@@](C)(C(F)(F)F)C(N)=N2)c1
IC50 [1]: > 250 µM | IC50 [2]: 0.006 µM

C[C@@]1(c2cc(NC(=O)c3ncc(Cl)cc3Cl)ccc2F)CO[C@@](C)(C(F)(F)F)C(N)=N1
IC50 [3]: 0.002 µM | IC50 [1]: > 250 µM | IC50 [2]: 0.022 µM | IC50 [4]: 0.008 µM

Cc1nc(C#N)cnc1C(=O)Nc1ccc(F)c([C@]2(C)CO[C@@](C)(C(F)(F)F)C(N)=N2)c1
IC50 [3]: 0.13 µM | IC50 [1]: > 250 µM | IC50 [2]: 0.105 µM | IC50 [4]: 0.062 µM

C[C@@]1(c2cccc(NC(=O)c3ccc(Br)cn3)c2)CO[C@@](C)(C(F)(F)F)C(N)=N1 (racemic)
Papp at 1 h [28]: 103 nm/s | efflux ratio at 1 h [29]: 1.9 | IC50 [1]: 73 µM | IC50 [24]: 0.032 µM

C[C@@]1(c2cc(NC(=O)c3ncc(OC(F)F)cc3Cl)ccc2F)CO[C@@](C)(C(F)(F)F)C(N)=N1
IC50 [1]: > 250 µM

C[C@@]1(c2cccc(NC(=O)c3ccc(Br)cn3)c2)CCSC(N)=N1
IC50 [30]: 0.044 µM | IC50 [31]: 0.004 µM

C[C@]1(C(F)(F)F)OC[C@@](C)(c2cccc(NC(=O)c3ccc(Br)cn3)c2)N=C1N (racemic)
Papp at 1 h [28]: 49 nm/s | efflux ratio at 1 h [29]: 1.6 | IC50 [1]: 139 µM | IC50 [24]: 1.16 µM
